Calls of active or inactive are those of the source. The rule behind the calls is not given here.
Tests used:
HCT-116 [1] = test: Antiproliferative activity against human HCT116 cells after 48 hrs by SRB assay; format: functional; conditions: HCT-116, 48 h
Procedure, shortened: (§1)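 Cells seeded at 3-5 x 10³ cells/well. A T0 plate was fixed with 10% TCA at drug addition, and the rest were incubated 48 h with compound or DMSO, then TCA-fixed and stained with 0.4% SRB in 1% AcOH. Dye was extracted with 10 mM trizma base and read at 515 nm.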

PC-3 = test: Antiproliferative activity against human PC3 cells after 48 hrs by SRB assay; format: functional; conditions: PC-3, 48 h; procedure, shortened: as §1
A549 = test: Antiproliferative activity against human A549 cells after 48 hrs by SRB assay; format: functional; conditions: A549, 48 h; procedure, shortened: as §1
HCT-116 [2] = test: Anticlonogenic activity against human HCT116 cells after 24 hrs by crystal violet staining-based assay; format: functional, cell-based
Procedure, shortened: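 Cells exposed to a range of concentrations or DMSO vehicle for 24 h, washed, trypsinized and replated at 500 cells/well; after 14 days colonies were fixed and stained with 0.5% crystal violet in 70% EtOH. Colonies of more than 50 cells were counted, and survival fraction was taken relative to DMSO control.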

Histone deacetylase 1 = Histone deacetylase 1 (Homo sapiens, UniProt Q13547); test: Inhibition of full length human recombinant C-terminal FLAG-His-tagged HDAC1 expressed in Sf21 cells using RHKK(Ac) as substrate after 60 mins by fluorimetric method
Histone deacetylase 2 = Histone deacetylase 2 (Homo sapiens, UniProt Q92769); test: Inhibition of full length human recombinant C-terminal GST-tagged HDAC2 expressed in insect cells using RHKK(Ac) as substrate after 60 mins by fluorimetric method
[3] = biological target: T1, Protein deacetylase HDAC6 (Homo sapiens, UniProt Q9UBN7); test: Inhibition of full length human recombinant N-terminal GST-tagged HDAC6 expressed in Sf9 cells using RHKK(Ac) as substrate after 90 mins by fluorimetric method
T1 sequence (Q9UBN7 whole entry): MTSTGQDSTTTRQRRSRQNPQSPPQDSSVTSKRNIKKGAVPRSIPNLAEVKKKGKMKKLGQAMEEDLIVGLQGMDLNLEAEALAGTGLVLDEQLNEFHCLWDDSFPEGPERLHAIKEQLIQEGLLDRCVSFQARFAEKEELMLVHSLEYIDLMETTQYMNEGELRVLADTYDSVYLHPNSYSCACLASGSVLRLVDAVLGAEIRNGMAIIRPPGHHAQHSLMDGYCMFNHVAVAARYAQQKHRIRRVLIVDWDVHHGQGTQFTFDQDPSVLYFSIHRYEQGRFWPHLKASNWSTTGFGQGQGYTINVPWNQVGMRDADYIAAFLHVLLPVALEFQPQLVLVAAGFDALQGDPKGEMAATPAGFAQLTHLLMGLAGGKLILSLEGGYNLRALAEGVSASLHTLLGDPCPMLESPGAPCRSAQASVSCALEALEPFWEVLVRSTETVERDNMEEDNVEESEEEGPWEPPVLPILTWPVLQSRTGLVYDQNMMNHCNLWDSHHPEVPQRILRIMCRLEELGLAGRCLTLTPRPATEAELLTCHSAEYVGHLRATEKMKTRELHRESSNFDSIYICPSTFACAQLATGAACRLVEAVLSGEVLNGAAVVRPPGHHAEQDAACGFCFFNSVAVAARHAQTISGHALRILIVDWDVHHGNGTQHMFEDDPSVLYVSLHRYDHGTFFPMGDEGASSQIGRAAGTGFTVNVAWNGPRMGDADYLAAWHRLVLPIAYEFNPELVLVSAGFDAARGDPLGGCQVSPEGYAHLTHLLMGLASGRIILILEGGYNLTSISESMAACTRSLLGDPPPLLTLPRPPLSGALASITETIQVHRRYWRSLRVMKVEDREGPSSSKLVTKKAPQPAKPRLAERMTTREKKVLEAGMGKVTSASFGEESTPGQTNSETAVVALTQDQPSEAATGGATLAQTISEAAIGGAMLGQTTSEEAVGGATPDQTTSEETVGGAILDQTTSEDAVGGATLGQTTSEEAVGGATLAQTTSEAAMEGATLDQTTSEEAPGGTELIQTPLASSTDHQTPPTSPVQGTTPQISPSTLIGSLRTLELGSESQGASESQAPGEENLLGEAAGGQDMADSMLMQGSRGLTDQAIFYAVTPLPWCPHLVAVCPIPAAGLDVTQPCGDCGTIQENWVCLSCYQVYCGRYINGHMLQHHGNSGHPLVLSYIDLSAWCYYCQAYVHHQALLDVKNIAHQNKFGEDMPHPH

Homo sapiens [4] = organism: Homo sapiens; test: Selectivity ratio of IC50 for full length human recombinant C-terminal FLAG-His-tagged HDAC1 to IC50 for full length human recombinant N-terminal GST-tagged HDAC6
Homo sapiens [5] = organism: Homo sapiens; test: Selectivity ratio of IC50 for full length human recombinant C-terminal GST-tagged HDAC2 to IC50 for full length human recombinant N-terminal GST-tagged HDAC6
[6] = biological target: T2, Protein deacetylase HDAC6 (Homo sapiens) (UniProt Q9UBN7); test: Inhibition of HDAC6 in human HCT116 cells assessed as upregulation of acetylated tubulin levels at 2.5 uM after 6 hrs by Western blot method; format: cell-based
T2 sequence (whole entry): T1 sequence (Q9UBN7 whole entry)
Procedure, shortened: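 HCT116 cells treated 6 h with compound, then lysates probed by western blot for acetyl-tubulin, with ECL detection.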

Homo sapiens [7] = organism: Homo sapiens; test: Inhibition of class 1 HDAC in human HCT116 cells assessed as upregulation of acetylated histone H3 levels at 2.5 uM after 6 hrs by Western blot method; format: cell-based
HCT-116 [8] = test: Cell cycle arrest in human HCT116 cells assessed as accumulation at sub-G1 phase after 48 hrs by propidium iodide staining-based flow cytometric method; format: functional
Procedure, shortened: (§2)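 HCT116 cells treated 48 h, then fixed overnight in 75% EtOH at -20 °C and washed in cold PBS. They were incubated 30 min at room temperature in 0.1 M phosphate-citric acid buffer (pH 7.8) and stained with propidium iodide buffer containing 0.1% Triton X-100 and RNase A. The sub-G1 fraction was measured by flow cytometry.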

HCT-116 [9] = test: Induction of apoptosis in human HCT116 cells assessed as increase in cleaved PARP levels at 1.25 to 2.5 uM after 48 hrs Western blot method; format: functional, cell-based
HCT-116 [10] = test: Induction of apoptosis in human HCT116 cells assessed as increase in cleaved caspase 3 levels at 1.25 to 2.5 uM after 48 hrs Western blot method; format: functional, cell-based
HCT-116 [11] = test: Cell cycle arrest in human HCT116 cells assessed as accumulation at sub-G1 phase at 5 uM after 48 hrs by propidium iodide staining-based flow cytometric method; format: functional; procedure, shortened: as §2

Chain of Histone deacetylase 1 (Q13547 whole entry): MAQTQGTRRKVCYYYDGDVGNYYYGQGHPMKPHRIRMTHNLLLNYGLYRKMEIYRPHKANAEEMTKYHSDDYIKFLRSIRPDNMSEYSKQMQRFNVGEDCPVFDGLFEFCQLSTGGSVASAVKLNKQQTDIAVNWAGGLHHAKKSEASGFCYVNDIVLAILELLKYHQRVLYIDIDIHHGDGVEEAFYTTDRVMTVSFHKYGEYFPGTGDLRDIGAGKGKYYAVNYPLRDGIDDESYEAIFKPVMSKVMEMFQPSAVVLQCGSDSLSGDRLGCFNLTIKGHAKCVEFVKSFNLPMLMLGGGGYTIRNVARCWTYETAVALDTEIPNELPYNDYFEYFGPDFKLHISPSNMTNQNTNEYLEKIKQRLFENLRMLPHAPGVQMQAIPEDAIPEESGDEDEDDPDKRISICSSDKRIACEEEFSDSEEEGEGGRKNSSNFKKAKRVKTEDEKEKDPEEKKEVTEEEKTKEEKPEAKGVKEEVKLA
Chain of Histone deacetylase 2 (Q92769 whole entry): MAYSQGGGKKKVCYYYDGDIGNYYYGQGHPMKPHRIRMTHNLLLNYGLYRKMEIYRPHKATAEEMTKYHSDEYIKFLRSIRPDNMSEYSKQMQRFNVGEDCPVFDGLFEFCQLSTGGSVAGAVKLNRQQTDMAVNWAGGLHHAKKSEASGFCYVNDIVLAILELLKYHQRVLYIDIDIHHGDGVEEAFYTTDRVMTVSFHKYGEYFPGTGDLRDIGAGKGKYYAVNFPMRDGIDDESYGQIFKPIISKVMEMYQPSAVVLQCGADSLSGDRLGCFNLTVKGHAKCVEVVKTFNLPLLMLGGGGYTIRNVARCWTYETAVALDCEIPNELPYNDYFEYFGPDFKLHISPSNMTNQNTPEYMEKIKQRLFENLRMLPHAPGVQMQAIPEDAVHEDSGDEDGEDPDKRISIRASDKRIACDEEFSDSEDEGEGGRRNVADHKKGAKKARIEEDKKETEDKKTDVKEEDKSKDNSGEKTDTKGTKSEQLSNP

SMILES	GI50 (HCT-116 [1]) [µM]	GI50 (PC-3) [µM]	GI50 (A549) [µM]	Activity (HCT-116 [2])	IC50 (Histone deacetylase 1) [µM]	IC50 (Histone deacetylase 2) [µM]	IC50 [3] [µM]	Ratio IC50 (Homo sapiens [4])	Ratio IC50 (Homo sapiens [5])	Acetylated tubulin upregulation (qualitative) [6]	Acetylated histone H3 upregulation (qualitative) (Homo sapiens [7])	Activity (HCT-116 [8])	Activity (HCT-116 [9])	Activity (HCT-116 [10])	Activity (HCT-116 [11])
Cc1c(CN(C)C)c2ccccc2n1S(=O)(=O)c1cccc(/C=C/C(=O)NO)c1	0.5	1.69	1.92	Dose-dependent effect	1.85	1.34	0.0849	21	15	Active	inactive	Dose-dependent effect	Active	Active	–
Cc1c(CN(C)C)c2ccccc2n1Cc1ccc(C(=O)NO)cc1	> 5	> 5	> 5	–	9.73	> 10	0.00617	1580	> 1620	–	–	–	–	–	–
CN(C)Cc1cn(Cc2ccc(C(=O)NO)cc2)c2ccccc12	> 5	3.93	> 5	–	7.13	12.2	0.0217	328	562	–	–	–	–	–	–
CN1CCc2c(c3ccccc3n2S(=O)(=O)c2cccc(/C=C/C(=O)NO)c2)C1	0.64	1.84	2.45	–	2.7	3.13	0.189	14	16	–	–	–	–	–	–
CN(C)C(=O)c1cn(Cc2ccc(/C=C/C(=O)NO)cc2)c2ccccc12	0.75	1.89	3.33	Dose-dependent effect	0.627	1.04	0.0085	73	122	Active	inactive	Dose-dependent effect	Active	Active	–
Cc1c(CN(C)C)c2ccccc2n1S(=O)(=O)c1ccc(/C=C/C(=O)NO)cc1	0.55	0.7	1.56	Dose-dependent effect	4.01	1.27	0.063	63	20	Active	inactive	Dose-dependent effect	Active	Active	–
CN1CCc2c(c3ccccc3n2Cc2ccc(/C=C/C(=O)NO)cc2)C1	0.73	1.69	2.68	–	1.6	1.65	0.0418	38	39	–	–	–	–	–	–
CN(C)C(=O)c1cn(Cc2ccc(C(=O)NO)cc2)c2ccccc12	> 5	> 5	> 5	–	5.72	> 10	0.00801	714	> 1250	–	–	–	–	–	–
CN(C)Cc1cn(S(=O)(=O)c2ccc(/C=C/C(=O)NO)cc2)c2ccccc12	0.52	0.79	1.62	Dose-dependent effect	1.93	0.97	0.0167	115	58	Active	inactive	Dose-dependent effect	Active	Active	–
CN(C)Cc1cn(S(=O)(=O)c2cccc(/C=C/C(=O)NO)c2)c2ccccc12	0.54	1.03	1.87	Dose-dependent effect	1.51	1.64	0.0893	16	18	Active	inactive	Dose-dependent effect	Active	Active	–
Cc1c(CN(C)C)c2ccccc2n1Cc1ccc(/C=C/C(=O)NO)cc1	1.26	2.08	3.69	–	2.13	2.38	0.0964	22	24	–	–	–	–	–	–
CN(C)C(=O)c1cn(S(=O)(=O)c2ccc(/C=C/C(=O)NO)cc2)c2ccccc12	2.14	3.1	> 5	–	2.01	1.46	0.0108	186	135	–	–	–	–	–	–
CN(C)Cc1cn(Cc2ccc(/C=C/C(=O)NO)cc2)c2ccccc12	1.39	2.55	3	–	2.25	1.12	0.0431	52	25	–	–	–	–	–	–
CN(C)C(=O)c1cn(S(=O)(=O)c2cccc(/C=C/C(=O)NO)c2)c2ccccc12	2.49	> 5	> 5	–	6.91	> 10	0.201	34	> 49	–	–	–	–	–	–
CN1CCc2c(c3ccccc3n2Cc2ccc(C(=O)NO)cc2)C1 [TUBASTATIN A]	> 5	> 5	> 5	–	–	–	–	–	–	–	–	–	inactive	inactive	Active
